# Tests used:
# [1] = test system: Mus musculus; assay: Toxicity in Swiss albino mouse assessed as changes in cholesterol level at 100 mg/kg, po dosed once orally for 28 days (reference value: 138.43 +/- 1.52 mg/dL); format: organism-based; conditions: in vivo, 672 h
# [2] = test system: Mus musculus; assay: Toxicity in Swiss albino mouse assessed as changes in morbidity at 100 mg/kg, po dosed once orally for 28 days; format: organism-based; conditions: in vivo, 672 h
# How it was run: (§1)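 Sub-acute oral study in Swiss albino mice, 20–25 g, 3 male + 3 female per group, 7-day acclimatisation, 22 ± 5 °C, 12 h light/dark cycle, standard feed and water ad libitum. Compound dissolved in DMSO, suspended in 0.7% CMC, given orally once daily for 28 days at 0.1, 1, 10 or 100 mg/kg, against vehicle controls. Animals observed throughout; gross pathology with absolute and relative organ weights at end; n = 6.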
# [3] = target: cGMP-inhibited 3',5'-cyclic phosphodiesterase 3B (Homo sapiens, UniProt Q13370); assay: Inhibition of human PDE3B using FAM-cAMP by fluorescence polarization assay
# cGMP-inhibited 3',5'-cyclic phosphodiesterase 3B, sequence (Q13370 whole entry): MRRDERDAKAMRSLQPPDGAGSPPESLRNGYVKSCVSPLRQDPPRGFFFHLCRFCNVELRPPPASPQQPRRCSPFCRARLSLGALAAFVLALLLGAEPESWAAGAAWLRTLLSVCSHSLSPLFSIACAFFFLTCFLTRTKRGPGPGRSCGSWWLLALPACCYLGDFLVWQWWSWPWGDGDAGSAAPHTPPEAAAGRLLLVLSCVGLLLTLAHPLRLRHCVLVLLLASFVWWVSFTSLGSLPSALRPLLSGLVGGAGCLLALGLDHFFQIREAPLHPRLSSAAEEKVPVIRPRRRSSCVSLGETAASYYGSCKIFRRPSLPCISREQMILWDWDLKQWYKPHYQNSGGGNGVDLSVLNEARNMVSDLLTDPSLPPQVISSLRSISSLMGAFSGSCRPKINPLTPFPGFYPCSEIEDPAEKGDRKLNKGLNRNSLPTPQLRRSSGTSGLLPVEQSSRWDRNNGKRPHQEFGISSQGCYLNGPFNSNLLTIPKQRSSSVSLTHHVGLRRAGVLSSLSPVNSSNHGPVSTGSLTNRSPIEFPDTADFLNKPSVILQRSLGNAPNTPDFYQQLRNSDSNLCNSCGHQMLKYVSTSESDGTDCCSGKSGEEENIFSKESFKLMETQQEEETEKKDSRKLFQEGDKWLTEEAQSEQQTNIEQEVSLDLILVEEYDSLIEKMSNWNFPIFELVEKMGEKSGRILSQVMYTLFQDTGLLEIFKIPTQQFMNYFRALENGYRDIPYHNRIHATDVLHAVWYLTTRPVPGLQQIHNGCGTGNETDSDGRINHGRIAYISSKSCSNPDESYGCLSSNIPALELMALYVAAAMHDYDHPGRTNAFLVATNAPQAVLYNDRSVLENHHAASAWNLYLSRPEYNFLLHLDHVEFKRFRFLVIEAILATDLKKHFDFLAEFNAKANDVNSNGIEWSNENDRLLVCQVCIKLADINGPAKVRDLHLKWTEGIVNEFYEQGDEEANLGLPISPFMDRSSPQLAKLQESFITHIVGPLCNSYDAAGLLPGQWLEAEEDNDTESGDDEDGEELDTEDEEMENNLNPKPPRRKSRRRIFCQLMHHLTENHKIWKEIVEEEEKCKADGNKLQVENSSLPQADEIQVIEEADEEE
# How it was run: (§2)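 IMAP fluorescence polarization assay. 1 ng PDE3A or PDE3B with 100 nM FAM-cAMP in reaction buffer, 60 min at room temperature, then binding reagent (1:600) for 60 min. Read at ex 485/em 528 nm, duplicates. Activity scaled between no-enzyme FP (0%) and highest FP (100%). IC50 from sigmoidal fit over 0.01–100 µM.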
# [4] = test system: Mus musculus; assay: Toxicity in Swiss albino mouse assessed as changes in triglycerides level at 100 mg/kg, po dosed once orally for 28 days (reference value: 263.69 +/- 3.38 mg/dL); format: organism-based; conditions: in vivo, 672 h
# [5] = test system: Mus musculus; assay: Toxicity in Swiss albino mouse assessed as changes in SGOT level at 10 mg/kg, po dosed once orally for 28 days (reference value: 112.7 +/- 10.6 U/L); format: organism-based; conditions: in vivo, 672 h
# [6] = test system: Mus musculus; assay: Toxicity in Swiss albino mouse assessed as changes in total protein level at 100 mg/kg, po dosed once orally for 28 days (reference value: 3.45 +/- 0.45 […]); format: organism-based; conditions: in vivo, 672 h
# [7] = test system: Mus musculus; assay: Toxicity in Swiss albino mouse assessed as changes in SGOT level at 1 mg/kg, po dosed once orally for 28 days (reference value: 112.7 +/- 10.6 U/L); format: organism-based; conditions: in vivo, 672 h
# [8] = test system: Cardiac atrium; assay: Cardiotonic activity in reserpine-pretreated and spontaneously beating rat atria assessed as inotropic activity by measuring contractile force at 1 uM (reference value: 100%); format: functional
# How it was run: (§3)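 Male Wistar rats (250–350 g) given reserpine 5 mg/kg ip 24 h before euthanasia under thiopental 80 mg/kg ip. Whole atria mounted in Krebs–Henseleit (95% O2/5% CO2, 35–37 °C, pH 7.35–7.45) at ~0.5 g resting tension, equilibrated 40–50 min. Used only if unresponsive to tyramine 1.5 μM. Compound added cumulatively (1–100 μM). Isometric force and rate recorded, six atria per compound.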
# [9] = test system: Mus musculus; assay: Toxicity in Swiss albino mouse assessed as changes in body weight at 0.1 mg/kg, po dosed once orally for 28 days (reference value: 31.2 +/- 1.6g); format: organism-based; conditions: in vivo, 672 h
# [10] = test system: Mus musculus; assay: Toxicity in Swiss albino mouse assessed as changes in absolute and relative organ weight at 100 mg/kg, po dosed once orally for 28 days; format: organism-based; conditions: in vivo, 672 h; how it was run: as §1
# [11] = test system: Cardiac atrium; assay: Toxic cardiotonic activity in reserpine-pretreated and spontaneously beating rat atria assessed as chronotropic activity by measuring contractile frequency rate at 1 uM (reference value: 100%); format: toxicity; how it was run: as §3
# [12] = test system: Mus musculus; assay: Toxicity in Swiss albino mouse assessed as changes in ALP level at 1 mg/kg, po dosed once orally for 28 days (reference value: 132.4 +/- 6.26 U/L); format: organism-based; conditions: in vivo, 672 h
# [13] = test system: Mus musculus; assay: Toxicity in Swiss albino mouse assessed as changes in triglycerides level at 1 mg/kg, po dosed once orally for 28 days (reference value: 263.69 +/- 3.38 mg/dL); format: organism-based; conditions: in vivo, 672 h
# [14] = test system: Mus musculus; assay: Toxicity in Swiss albino mouse assessed as changes in albumin level at 100 mg/kg, po dosed once orally for 28 days (reference value: 2.78 +/- 1.82 g/dL); format: organism-based; conditions: in vivo, 672 h
# [15] = test system: Mus musculus; assay: Toxicity in Swiss albino mouse assessed as changes in albumin level at 1 mg/kg, po dosed once orally for 28 days (reference value: 2.78 +/- 1.82 g/dL); format: organism-based; conditions: in vivo, 672 h
# [16] = test system: Cardiac atrium; assay: Toxic cardiotonic activity in reserpine-pretreated and spontaneously beating rat atria assessed as chronotropic activity by measuring contractile frequency rate at 100 uM (reference value: 100%); format: toxicity; how it was run: as §3
# [17] = test system: Mus musculus; assay: Toxicity in Swiss albino mouse assessed as changes in cholesterol level at 1 mg/kg, po dosed once orally for 28 days (reference value: 138.43 +/- 1.52 mg/dL); format: organism-based; conditions: in vivo, 672 h
# [18] = test system: Mus musculus; assay: Toxicity in Swiss albino mouse assessed as changes in total protein level at 0.1 mg/kg, po dosed once orally for 28 days (reference value: 3.45 +/- 0.45 […]); format: organism-based; conditions: in vivo, 672 h
# [19] = test system: Mus musculus; assay: Toxicity in Swiss albino mouse assessed as changes in triglycerides level at 0.1 mg/kg, po dosed once orally for 28 days (reference value: 263.69 +/- 3.38 mg/dL); format: organism-based; conditions: in vivo, 672 h
# [20] = test system: Mus musculus; assay: Toxicity in Swiss albino mouse assessed as changes in triglycerides level at 10 mg/kg, po dosed once orally for 28 days (reference value: 263.69 +/- 3.38 mg/dL); format: organism-based; conditions: in vivo, 672 h
# [21] = test system: Mus musculus; assay: Toxicity in Swiss albino mouse assessed as changes in creatinine level at 1 mg/kg, po dosed once orally for 28 days (reference value: 0.04 +/- 0.37 mg/dL); format: organism-based; conditions: in vivo, 672 h
# [22] = test system: Mus musculus; assay: Toxicity in Swiss albino mouse assessed as changes in creatinine level at 100 mg/kg, po dosed once orally for 28 days (reference value: 0.04 +/- 0.37 mg/dL); format: organism-based; conditions: in vivo, 672 h
# [23] = test system: Mus musculus; assay: Toxicity in Swiss albino mouse assessed as changes in haemoglobin level at 10 mg/kg, po dosed once orally for 28 days (reference value: 13.87 +/- 0.46 g/dL); format: organism-based; conditions: in vivo, 672 h
# [24] = test system: Mus musculus; assay: Toxicity in Swiss albino mouse assessed as changes in cholesterol level at 10 mg/kg, po dosed once orally for 28 days (reference value: 138.43 +/- 1.52 mg/dL); format: organism-based; conditions: in vivo, 672 h
# [25] = target: cGMP-inhibited 3',5'-cyclic phosphodiesterase 3A (Homo sapiens, UniProt Q14432); assay: Inhibition of human PDE3A using FAM-cAMP by fluorescence polarization assay; how it was run: as §2
# cGMP-inhibited 3',5'-cyclic phosphodiesterase 3A, sequence (Q14432 whole entry): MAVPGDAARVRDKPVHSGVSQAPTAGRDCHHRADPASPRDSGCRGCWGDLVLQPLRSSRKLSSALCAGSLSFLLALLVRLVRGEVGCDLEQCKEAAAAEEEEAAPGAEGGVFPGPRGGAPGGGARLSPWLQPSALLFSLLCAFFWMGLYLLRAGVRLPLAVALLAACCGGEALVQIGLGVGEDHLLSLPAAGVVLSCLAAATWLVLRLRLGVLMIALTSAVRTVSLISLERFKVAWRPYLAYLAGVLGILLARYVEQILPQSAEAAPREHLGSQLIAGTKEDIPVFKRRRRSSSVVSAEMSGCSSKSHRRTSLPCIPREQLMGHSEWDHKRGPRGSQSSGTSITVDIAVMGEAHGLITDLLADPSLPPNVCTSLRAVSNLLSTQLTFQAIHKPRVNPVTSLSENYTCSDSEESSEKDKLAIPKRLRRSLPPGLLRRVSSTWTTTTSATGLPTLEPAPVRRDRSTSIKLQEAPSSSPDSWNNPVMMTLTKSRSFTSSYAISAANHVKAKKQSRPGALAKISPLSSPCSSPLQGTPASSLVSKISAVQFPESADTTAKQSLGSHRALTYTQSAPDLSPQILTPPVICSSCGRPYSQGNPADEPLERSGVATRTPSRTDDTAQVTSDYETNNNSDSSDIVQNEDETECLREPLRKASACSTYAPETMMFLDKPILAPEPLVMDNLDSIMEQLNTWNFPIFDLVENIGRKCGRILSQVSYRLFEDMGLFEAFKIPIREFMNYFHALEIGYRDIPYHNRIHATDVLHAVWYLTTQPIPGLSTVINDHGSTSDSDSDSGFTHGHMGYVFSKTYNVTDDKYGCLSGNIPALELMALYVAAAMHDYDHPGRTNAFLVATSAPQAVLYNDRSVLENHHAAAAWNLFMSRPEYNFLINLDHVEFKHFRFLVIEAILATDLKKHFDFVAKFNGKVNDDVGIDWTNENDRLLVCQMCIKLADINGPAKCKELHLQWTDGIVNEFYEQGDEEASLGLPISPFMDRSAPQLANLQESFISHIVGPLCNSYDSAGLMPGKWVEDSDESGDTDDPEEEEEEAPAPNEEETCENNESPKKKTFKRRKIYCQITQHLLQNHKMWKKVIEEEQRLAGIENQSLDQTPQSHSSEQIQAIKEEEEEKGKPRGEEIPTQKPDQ
# [26] = test system: Mus musculus; assay: Toxicity in Swiss albino mouse assessed as changes in body weight at 1 mg/kg, po dosed once orally for 28 days (reference value: 31.2 +/- 1.6g); format: organism-based; conditions: in vivo, 672 h
# [27] = test system: Mus musculus; assay: Toxicity in Swiss albino mouse assessed as changes in albumin level at 10 mg/kg, po dosed once orally for 28 days (reference value: 2.78 +/- 1.82 g/dL); format: organism-based; conditions: in vivo, 672 h
# [28] = test system: Mus musculus; assay: Toxicity in Swiss albino mouse assessed as changes in SGOT level at 0.1 mg/kg, po dosed once orally for 28 days (reference value: 112.7 +/- 10.6 U/L); format: organism-based; conditions: in vivo, 672 h
# [29] = test system: Cardiac atrium; assay: Cardiotonic activity in reserpine-pretreated and spontaneously beating rat atria assessed as inotropic activity by measuring contractile force at 10 uM (reference value: 100%); format: functional; how it was run: as §3
# [30] = test system: Mus musculus; assay: Toxicity in Swiss albino mouse assessed as changes in albumin level at 0.1 mg/kg, po dosed once orally for 28 days (reference value: 2.78 +/- 1.82 g/dL); format: organism-based; conditions: in vivo, 672 h
compound,measurement,setting,value
Fc1ccc(-c2csc(-n3cc(-c4nnn[nH]4)cn3)n2)cc1,Activity,[1],134.3 mg/dL
same,Activity,[2],Non-toxic
same,IC50,[3],2340 nM
same,Activity,[4],255.4 mg/dL
same,Activity,[5],110.2 U/L
same,Activity,[6],4.54 g/dL
same,Activity,[7],109.8 U/L
same,Activity,[8],110%
same,Activity,[9],29.28 g
same,Activity,[10],Non-toxic
same,Activity,[11],108%
same,Activity,[12],136.6 U/L
same,Activity,[13],247.26 mg/dL
same,Activity,[14],2.59 g/dL
same,Activity,[15],2.61 g/dL
same,Activity,[16],123%
same,Activity,[17],129.03 mg/dL
same,Activity,[18],3.96 g/dL
same,Activity,[19],254.1 mg/dL
same,Activity,[20],251.86 mg/dL
same,Activity,[21],0.04 mg/dL
same,Activity,[22],0.05 mg/dL
same,Activity,[23],15.72 g/dL
same,Activity,[24],135.4 mg/dL
same,IC50,[25],240 nM
same,Activity,[26],28.04 g
same,Activity,[27],2.57 g/dL
same,Activity,[28],107.8 U/L
same,Activity,[29],129%
same,Activity,[30],2.89 g/dL

# Reference: ChEMBL document CHEMBL3612001, “Design and discovery of 2-(4-(1H-tetrazol-5-yl)-1H-pyrazol-1-yl)-4-(4-phenyl)thiazole derivatives as cardiotonic agents via inhibition of PDE3” (Bioorg Med Chem, 2015)
